IDH1 mut inh: IDH1 R132H (human) inhibition; O75874; IDH1 R132H reductase, diaphorase/resazurin fluorescence, 60 min; inhibition, % at 10 µM; 0.18% of 70,000 active; in the data active = inhibition above about 34%; inconclusive = no clear call, values can overlap the other calls; inactive = below about 11%;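 also: 0% = DMSO and 100% = no enzyme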
Target sequence (O75874 whole entry R132H): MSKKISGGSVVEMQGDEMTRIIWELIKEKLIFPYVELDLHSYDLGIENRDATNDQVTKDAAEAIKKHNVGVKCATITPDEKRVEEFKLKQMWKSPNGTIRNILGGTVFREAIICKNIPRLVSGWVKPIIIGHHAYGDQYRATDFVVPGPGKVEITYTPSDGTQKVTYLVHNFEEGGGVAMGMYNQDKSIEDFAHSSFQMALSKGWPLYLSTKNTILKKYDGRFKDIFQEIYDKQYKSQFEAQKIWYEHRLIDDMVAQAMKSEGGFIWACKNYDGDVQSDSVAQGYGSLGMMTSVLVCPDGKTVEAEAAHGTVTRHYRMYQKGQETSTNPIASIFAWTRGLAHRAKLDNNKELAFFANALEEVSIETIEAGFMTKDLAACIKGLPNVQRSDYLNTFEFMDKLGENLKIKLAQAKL
GASC1 inh: blocks human GASC-1 (KDM4C) demethylase activity; inhibition, % at 12.5 µM; 0.15% of 96,000 active; Q9H3R0; AID 720574; GST-KDM4C 2-372, H3K9me3 peptide, LANCE TR-FRET;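 active = mean replicate inhibition above about 25%, with at least 55% of replicates also reaching it, limit read from the data, passing the limit was not always enough; inconclusive = only one of those two conditions met; inactive = neither condition met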
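Material: GST-tagged GASC-1 (JMJD2C) catalytic fragment, aa 2-372. Input: enzyme final amount 10 nM. Medium: HEPES buffer, pH 7.5, plus ascorbate. Reagent: H3K9me3 peptide substrate, Fe(II), 2-oxoglutarate. Doses: single dose. Times: reaction 30 min RT, detection step 1 h RT. Measured by: LANCE TR-FRET. Evaluation: Fall in 671/618 emission ratio as inhibition.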
T cruzi growth-1: T. cruzi proliferation inhibition; T. cruzi beta-gal in NIH3T3, GalScreen luminescence, 90 h; inhibition, % at 8.34 µM; 5.9% of 77,000 active; AID 624255;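 active = mean inhibition above about 93%, with at least 55% of replicates each passing it, limit read from the data, passing the limit was not always enough; inconclusive = only one of those two conditions holds; inactive = neither condition holds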
T cruzi growth-2: Trypanosoma cruzi proliferation inhibition; 72% of 5,600 active; AID 651739; T. cruzi beta-gal in NIH3T3, GalScreen luminescence, 90 h; shares compounds with T cruzi growth-1; inhibition, % at 8.35 µM;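 active = mean replicate inhibition above about 95% and at least 55% of replicates individually reaching it, limit read from the data; inconclusive = only one of the two criteria is met; inactive = neither criterion is met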
T cruzi growth-3: Trypanosoma cruzi proliferation inhibition | 21% of 5,600 active | T. cruzi beta-gal in NIH3T3, GalScreen luminescence, 90 h | inhibition, % at 2.09 µM | shares compounds with T cruzi growth-1;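 active = mean inhibition above about 95%, with at least 55% of replicates also reaching it, limit read from the data; inconclusive = meets just one of the two conditions; inactive = meets neither condition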;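 also: plate controls were neutral control median for no effect and positive control median for full effect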
NIH3T3 tox: kills mouse NIH/3T3 fibroblasts. shares compounds with T cruzi growth-1. NIH/3T3 viability, CellTiter-Glo ATP luminescence, 90 h. cytotoxicity (signal decrease), % at 8.35 µM. 14% of 5,600 active. AID 651742;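 active = mean signal decrease across replicates above about 35% based on untreated-well scatter, with enough replicates individually passing, limit read from the data; inconclusive = no rule stated though some were filed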;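 also: 0% = median of neutral control wells and 100% = median of positive control wells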
NIH3T3 tox 2: kills mouse NIH/3T3 fibroblasts; shares compounds with T cruzi growth-1; NIH/3T3 viability, CellTiter-Glo ATP luminescence, 90 h; inhibition, % at 24.9 µM; 56% of 5,600 active; AID 651744;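 active = mean loss of cell viability signal at or above a set limit, and enough replicates individually reaching it; inconclusive = meets only the mean limit or only the replicate share; inactive = meets neither condition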;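 also: 0% = median of neutral control wells and 100% = median of positive control wells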
Active calls of the source: *; u = inconclusive; x = not tested or not shown. This excerpt belongs to a sample that is enriched for hits.

SMILES	IDH1 mut inh	GASC1 inh	T cruzi growth-1	T cruzi growth-2	T cruzi growth-3	NIH3T3 tox	NIH3T3 tox 2
CCc1ccccc1NC(=O)CCCN1C(=O)c2ccccc2C1=O	0	x	x	x	x	x	x
O=C(C[C@H]1CC[C@H]2[C@@H](COC[C@H](O)CN2C(=O)Nc2ccc(Cl)c(Cl)c2)O1)NCc1ccc(Cl)cc1	x	2	u	93	24	16	102*
C[C@@H]1CCCCO[C@@H](CN(C)Cc2ccc(Cl)c(Cl)c2)[C@@H](C)CN([C@H](C)CO)C(=O)c2cc(NC(=O)Nc3cccc4ccccc34)ccc2O1	-1	1	120*	103*	77	-13	-17
COc1ccccc1-c1ccc2c(c1)O[C@H](CN(C)C)[C@H](C)CN([C@H](C)CO)S2(=O)=O	0	-1	8	x	x	x	x
C[C@@H]1CN([C@@H](C)CO)C(=O)c2cc(NC(=O)Nc3ccc(F)cc3)ccc2O[C@@H](C)CCCCO[C@@H]1CN(C)Cc1ccc2c(c1)OCO2	x	-1	75	x	x	x	x
C=C1[C@H]2CC[C@]3(O)[C@@](CC[C@@H]4[C@](C)(C(=O)O)CCC[C@]43C)(C2)[C@H]1OC(=O)/C(C)=C\C	0	x	x	x	x	x	x
COc1ccc(S(=O)(=O)Nc2ccc3c(c2)C(=O)N([C@@H](C)CO)C[C@H](C)[C@H](CN(C)C(=O)NC(C)C)O3)cc1	1	2	109*	-5	-16	1	-10
CN(C)C(=O)c1cccc(-c2ccc([C@@H]3[C@@H](C#N)N(C(=O)C4CCC4)[C@@H]3CO)cc2)c1	x	-3	89	x	x	x	x
C[C@@H]1CN([C@@H](C)CO)C(=O)c2cc(NC(=O)Nc3ccc(C(F)(F)F)cc3)ccc2O[C@@H](C)CCCCO[C@@H]1CN(C)S(=O)(=O)c1ccc(Cl)cc1	x	-4	84	x	x	x	x
COc1ccc(NC(=O)COc2ccc(C(C)C)cc2Br)c([N+](=O)[O-])c1	0	x	x	x	x	x	x
Cc1cc(O)c2c(c1)C(=O)c1cc(OC3OC(COC(=O)CC(=O)O)C(O)C(O)C3O)cc(O)c1C2=O (configuration not stated)	-2	x	x	x	x	x	x
Cc1cc(I)ccc1NC(=O)CN(c1cc(Cl)ccc1C)S(C)(=O)=O	0	x	x	x	x	x	x
COC(=O)c1ccccc1NC(=O)CN(C)S(=O)(=O)c1c(C)cc(C)cc1C	0	x	x	x	x	x	x
O=c1c2c(nc3nc(NCc4cccc([N+](=O)[O-])c4)[nH]n13)CCC2	0	x	x	x	x	x	x
C[C@@H]1CN([C@H](C)CO)C(=O)c2cc(NC(=O)Cc3cn(C)c4ccccc34)ccc2O[C@@H]1CN(C)Cc1ccc(Cl)c(Cl)c1	0	0	102*	99*	59	16	37*
COc1ccc(NC(=O)N(C)C[C@H]2Oc3cc(-c4ccc(C)cc4)ccc3S(=O)(=O)N([C@H](C)CO)C[C@@H]2C)cc1	-2	-3	114*	95	26	29	27
COc1ccccc1NC(=O)CSC1=NCCS1	-1	x	x	x	x	x	x
Cc1cc2ncc(-c3ccn(S(=O)(=O)c4ccc(Cl)cc4)c3)nc2cc1C	0	x	x	x	x	x	x
Cc1ccnc(NS(=O)(=O)c2ccc(NC(=O)c3csc4c3CCCC4)cc2)n1	1	x	x	x	x	x	x
OC(COCC1COc2ccccc2O1)CN1CCOCC1 (configuration not stated)	0	x	x	x	x	x	x
O=C(Nc1ccc(F)cc1)N1CCCCN2[C@@H](CO)[C@H](c3ccc(-c4cccc(F)c4)cc3)[C@@H]2C1	x	1	106*	95*	80	120*	103*
C[C@H]1CN([C@@H](C)CO)S(=O)(=O)c2ccc(-c3ccncc3)cc2O[C@@H]1CN(C)C(=O)Nc1ccc(F)cc1	59*	25	105*	102*	89	15	u
OC[C@@H]1[C@@H](c2ccc(C#Cc3ccccc3)cc2)[C@H]2CN(Cc3cncnc3)CCCCN12	x	-1	70	x	x	x	x
COc1cc(C2c3c(oc4ccc(Cl)cc4c3=O)C(=O)N2Cc2ccco2)cc(Br)c1O (configuration not stated)	0	x	x	x	x	x	x
Cc1ccc(S(=O)(=O)N(C)C[C@@H]2OCCCC[C@@H](C)Oc3ccc(NC(=O)Nc4ccc(F)cc4)cc3C(=O)N([C@@H](C)CO)C[C@@H]2C)cc1	1	1	107*	111*	105*	1	47*
